The target of assay [1] is Beta-lactamase (Enterobacter cloacae) (UniProt P05364). The experiment in a line: Irreversible inhibition of Enterobacter cloacae P99 beta-lactamase assessed as ratio of K2/K3 using cephalothin as substrate by spectrophotometric analysis. Put shortly:
(§1)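 Reactions ran at 25 °C in 20 mM MOPS, pH 7.5, with 0.1% BSA. Time courses: aliquots taken into 300 µM cephalothin, initial rates read at 270 nm. Titrations: 150 nM enzyme with 0–2.0 µM inhibitor, run to completion. Both datasets were fitted together to an acylation/partition scheme, k2 fixed at 100 s⁻¹. k_i = k1/(1 + k2/k3).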

Another assay addresses Beta-lactamase (Enterobacter cloacae, UniProt P05364). The experiment in a line: Irreversible inhibition of Enterobacter cloacae P99 beta-lactamase using cephalothin as substrate by spectrophotometric analysis. In outline: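 P99 class C β-lactamase (stock concentration by A280, ε 7.1 x 10⁴ M⁻¹cm⁻¹) incubated with inhibitor in 20 mM MOPS pH 7.5, 0.1% BSA, 25 °C. Aliquots diluted 1:50 into 300 μM cephalothin; initial rates followed at 270 nm over time. Titration: 150 nM enzyme with 0–2.0 μM inhibitor to end-point. Time-course and titration data fitted jointly to Scheme 2, k2 fixed at 100 s⁻¹, giving k1, k2/k3 and k_i.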

For assay [2], the target named is Beta-lactamase (Enterobacter cloacae) (UniProt P05364). The experiment in a line: Irreversible inhibition of Enterobacter cloacae P99 beta-lactamase assessed as second-order rate constant for enzyme-inhibitor complex using cephalothin as substrate by spectrophotometric analysis. Put shortly: as §1
For assay [3] the target is unchanged. The experiment in a line: Binding affinity to Enterobacter cloacae P99 beta-lactamase assessed as increase in molecular weight of enzyme-compound complex by mass-spectra analysis (reference value: 39192 Da). Put shortly: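 P99 enzyme was analysed by electrospray MS before and after inactivation. Protein was precipitated with trichloroacetic acid, then the precipitate was washed and dried before analysis.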

Chain of Beta-lactamase (P05364 whole entry): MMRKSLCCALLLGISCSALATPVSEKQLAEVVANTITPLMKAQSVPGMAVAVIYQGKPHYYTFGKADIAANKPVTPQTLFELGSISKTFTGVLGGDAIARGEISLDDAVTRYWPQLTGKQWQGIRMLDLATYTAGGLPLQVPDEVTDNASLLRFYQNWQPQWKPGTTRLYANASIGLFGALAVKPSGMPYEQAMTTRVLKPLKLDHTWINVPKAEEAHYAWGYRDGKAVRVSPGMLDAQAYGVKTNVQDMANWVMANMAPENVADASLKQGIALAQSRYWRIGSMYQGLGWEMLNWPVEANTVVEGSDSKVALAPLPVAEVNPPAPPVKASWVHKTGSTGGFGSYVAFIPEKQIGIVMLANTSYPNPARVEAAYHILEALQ
Chain of Beta-lactamase (Enterobacter cloacae) (P05364 21-381 limits assumed): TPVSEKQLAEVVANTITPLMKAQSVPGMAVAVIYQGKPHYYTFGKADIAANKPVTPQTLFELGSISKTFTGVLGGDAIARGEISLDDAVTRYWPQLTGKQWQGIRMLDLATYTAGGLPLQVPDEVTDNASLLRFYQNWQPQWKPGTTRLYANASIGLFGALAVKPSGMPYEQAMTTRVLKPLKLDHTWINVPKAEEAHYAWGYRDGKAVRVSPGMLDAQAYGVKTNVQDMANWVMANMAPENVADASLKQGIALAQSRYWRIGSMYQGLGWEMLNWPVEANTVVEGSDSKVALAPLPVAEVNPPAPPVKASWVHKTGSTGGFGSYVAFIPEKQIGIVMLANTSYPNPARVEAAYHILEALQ

As for `O=C(NOC(=O)Oc1ccccc1)OCc1ccccc1`, the Ratio in assay [1] is 2. The “second-order inactivation rate constant (k_i)” value at Beta-lactamase came out at 2 ×10³ /M/s. Moreover, the K in assay [2] was 6.1 ×10³ /M/s.

In the case of `N[C@H](CCCOC(=O)NOC(=O)Oc1ccccc1)C(=O)O`, the Ratio in assay [1] came to 1.25. For the same compound, the “second-order inactivation rate constant (k_i)” value at Beta-lactamase amounted to 1.6 ×10⁴ /M/s. Moreover, in assay [2], the K is 3.5 ×10⁴ /M/s.

In the case of `O=C(NOC(=O)Oc1ccccc1)OCCc1ccccc1`, the Ratio in assay [1] was 25. In addition, the Activity in assay [3] turned out to be 26 Da. For the same compound, at Beta-lactamase, the “second-order inactivation rate constant (k_i)” value came to 1.4 ×10³ /M/s. In addition, in assay [2], the K came out at 3.7 ×10⁴ /M/s.

Take `O=C(O)CCCCOC(=O)NOC(=O)Oc1ccccc1`: the Ratio in assay [1] was 2.3. Moreover, in assay [3], the Activity was 26 Da. For the same compound, the “second-order inactivation rate constant (k_i)” value at Beta-lactamase worked out at 8.5 ×10³ /M/s. Further, in assay [2], the K turned out to be 2.8 ×10⁴ /M/s.

In the case of `CCCCOC(=O)NOC(=O)Oc1ccccc1`, in assay [1], the Ratio worked out at 2.4. In assay [3], the Activity worked out at 185 Da. The “second-order inactivation rate constant (k_i)” value on Beta-lactamase came out at 1.1 ×10³ /M/s. Besides, in assay [2], the K stood at 3.6 ×10³ /M/s.

Consider `N[C@H](Cc1ccc(OC(=O)NOC(=O)Oc2ccccc2)cc1)C(=O)O`, for which the Ratio in assay [1] was under 1. In assay [3], the Activity came out at 26 Da. For the same compound, the second-order inactivation rate constant (k i) at Beta-lactamase lay in the range of 180 to 360 M⁻¹ s⁻¹. Besides, the K in assay [2] turned out to be 360 M⁻¹ s⁻¹.

(Values after ChEMBL document CHEMBL4480420, “Specificity of extended O-aryloxycarbonyl hydroxamates as inhibitors of a class C β-lactamase” (Bioorg Med Chem, 2019).)
